From ChEMBL document CHEMBL4330094, “Potent Metabolic Sialylation Inhibitors Based on C-5-Modified Fluorinated Sialic Acids” (J Med Chem, 2019)
Active and inactive are the calls of the source. The rule behind the calls is not given here.

Experiments:
[1] = Inhibition of sialyltransferase in mouse EL4 cells assessed as decrease in lectin binding after 3 days by biotinylated MAL2 lectin and streptavidin-PE based flow cytometry; type: cell-based
Summary of the method: (§1)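 Each cell line was incubated 3 days with increasing compound concentrations or equivalent DMSO. Cells were stained with biotinylated MALII (5 µg/ml) in carbo-free blocking buffer with 1 mM CaCl/MgCl for 45-60 min at 4 °C, washed in PBS/1% BSA/0.02% azide, then stained with streptavidin-PE for 20 min at 4 °C. For flow cytometry, MFI was normalized to control as % lectin binding.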

B16-F10 [2] = experiment: Effect on total cell surface glycosylation in mouse B16F10 cells assessed as inhibition of biotinylated AAL-lectin binding at 102.4 uM after 3 days by flow cytometry; type: cell-based; details: b16-f10, 72 h
Summary of the method: (§2)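 B16-F10 cells were exposed 3 days to 102.4 µM compound or DMSO. Staining used biotinylated lectins (AAL 5, PNA 5, GSL-I 1, LCA 1, PHA-L 1, PSA 1, SJA 1, WGA 1 µg/ml) in carbo-free blocking buffer with 1 mM CaCl and 1 mM MgCl for 45-60 min at 4 °C, then streptavidin-PE for 20 min at 4 °C. Flow cytometry read-out was MFI, mean ± SEM from two independent experiments.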

B16-F10 [3] = experiment: Effect on total cell surface glycosylation in mouse B16F10 cells assessed as inhibition of biotinylated WGA-lectin binding at 102.4 uM after 3 days by flow cytometry; type: cell-based; details: b16-f10, 72 h; summary of the method: as §2
B16-F10 [4] = experiment: Inhibition of sialyltransferase in mouse B16-F10 cells assessed as recovery time for sialylation at 51.2 uM pretreated for 3 days followed by washing and re-seeding and measured after 6 days by biotinylated MAL2 lectin-based flow cytometry; type: cell-based
Summary of the method: (§3)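 B16-F10 cells were pretreated 3 days with 25.6 or 51.2 µM compound or DMSO, washed, reseeded, and sampled daily for 6 days. They were stained with biotinylated MALII (5 µg/ml, 45-60 min, 4 °C) plus streptavidin-PE. Flow cytometry MFI was normalized to control as % lectin binding.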

B16-F10 [5] = experiment: Effect on total cell surface glycosylation in mouse B16F10 cells assessed as inhibition of biotinylated PHA-L lectin binding at 102.4 uM after 3 days by flow cytometry; type: cell-based; details: b16-f10, 72 h; summary of the method: as §2
[6] = Inhibition of sialyltransferase in HEK293 cells assessed as decrease in lectin binding after 3 days by biotinylated MAL2 lectin and streptavidin-PE based flow cytometry; type: cell-based, Homo sapiens; summary of the method: as §1
B16-F10 [7] = experiment: Effect on total cell surface glycosylation in mouse B16F10 cells assessed as inhibition of biotinylated SJA-lectin binding at 102.4 uM after 3 days by flow cytometry; type: cell-based; details: b16-f10, 72 h; summary of the method: as §2
[8] = Inhibition of sialyltransferase in mouse 9464D cells assessed as decrease in lectin binding after 3 days by biotinylated MAL2 lectin and streptavidin-PE based flow cytometry; type: cell-based; summary of the method: as §1
B16-F10 [9] = experiment: Relative inhibitory potency, ratio of SiaFAc to compound EC50 for inhibition of sialyltransferase in mouse B16-F10 cells; type: cell-based
B16-F10 [10] = experiment: Effect on total cell surface glycosylation in mouse B16F10 cells assessed as inhibition of biotinylated GSL1-lectin binding at 102.4 uM after 3 days by flow cytometry; type: cell-based; details: b16-f10, 72 h; summary of the method: as §2
B16-F10 [11] = experiment: Cytotoxicity against mouse B16F10 cells assessed as reduction in metabolic activity at <51.2 uM after 3 days by MTT assay; type: ADME, cell-based; details: b16-f10, 72 h
B16-F10 [12] = experiment: Inhibition of sialyltransferase in mouse B16-F10 cells assessed as recovery time for sialylation at 25.6 uM pretreated for 3 days followed by washing and re-seeding and measured after 6 days by biotinylated MAL2 lectin-based flow cytometry; type: cell-based; summary of the method: as §3
B16-F10 [13] = experiment: Cytotoxicity against mouse B16F10 cells assessed as reduction in metabolic activity at 204.8 uM after 3 days by MTT assay; type: ADME, cell-based; details: b16-f10, 72 h
B16-F10 [14] = experiment: Inhibition of sialyltransferase in mouse B16-F10 cells assessed as reduction in CMP-Sia pool at 51.2 uM after 1 to 24 hrs using fluorinated compounds by reverse-phase ion pairing chromatography/triple quadrupole mass spectrometric analysis; type: cell-based
Summary of the method: (§4)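 B16-F10 cells were incubated 1, 2, 4, 8 or 24 h with 51.2 µM fluorinated analogue or DMSO. Cells were washed with ammonium carbonate buffer (pH 7.4) and snap-frozen in liquid nitrogen. Extraction was twice for 3 min with cold 40% acetonitrile/40% methanol/20% water, followed by centrifugation for 3 min and vacuum drying.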

B16-F10 [15] = experiment: Effect on total cell surface glycosylation in mouse B16F10 cells assessed as inhibition of biotinylated PNA lectin binding at 102.4 uM after 3 days by flow cytometry; type: cell-based; details: b16-f10, 72 h; summary of the method: as §2
[16] = Inhibition of sialyltransferase in mouse B16F10 cells assessed as decrease in lectin binding after 3 days by biotinylated MAL2 lectin and streptavidin-PE based flow cytometry; type: cell-based; summary of the method: as §1
[17] = molecular target: N-acylneuraminate cytidylyltransferase (Mus musculus, UniProt Q99KK2); experiment: Prodrug activation in mouse B16F10 cells assessed as CMAS-mediated CMP-SiaFR levels at 51.2 uM after 1 to 24 hrs using fluorinated compounds by reverse-phase ion pairing chromatography/triple quadrupole mass spectrometric analysis; type: cell-based; summary of the method: as §4
[18] = Inhibition of sialyltransferase in human THP1 cells assessed as decrease in lectin binding after 3 days by biotinylated MAL2 lectin and streptavidin-PE based flow cytometry; type: cell-based; summary of the method: as §1
B16-F10 [19] = experiment: Effect on total cell surface glycosylation in mouse B16F10 cells assessed as inhibition of biotinylated LCA-lectin binding at 102.4 uM after 3 days by flow cytometry; type: cell-based; details: b16-f10, 72 h; summary of the method: as §2
[20] = Inhibition of sialyltransferase in human HeLa cells assessed as decrease in lectin binding after 3 days by biotinylated MAL2 lectin and streptavidin-PE based flow cytometry; type: cell-based; summary of the method: as §1
B16-F10 [21] = experiment: Effect on total cell surface glycosylation in mouse B16F10 cells assessed as inhibition of biotinylated PSA-lectin binding at 102.4 uM after 3 days by flow cytometry; type: cell-based; details: b16-f10, 72 h; summary of the method: as §2

Sequence of N-acylneuraminate cytidylyltransferase (Q99KK2 whole entry): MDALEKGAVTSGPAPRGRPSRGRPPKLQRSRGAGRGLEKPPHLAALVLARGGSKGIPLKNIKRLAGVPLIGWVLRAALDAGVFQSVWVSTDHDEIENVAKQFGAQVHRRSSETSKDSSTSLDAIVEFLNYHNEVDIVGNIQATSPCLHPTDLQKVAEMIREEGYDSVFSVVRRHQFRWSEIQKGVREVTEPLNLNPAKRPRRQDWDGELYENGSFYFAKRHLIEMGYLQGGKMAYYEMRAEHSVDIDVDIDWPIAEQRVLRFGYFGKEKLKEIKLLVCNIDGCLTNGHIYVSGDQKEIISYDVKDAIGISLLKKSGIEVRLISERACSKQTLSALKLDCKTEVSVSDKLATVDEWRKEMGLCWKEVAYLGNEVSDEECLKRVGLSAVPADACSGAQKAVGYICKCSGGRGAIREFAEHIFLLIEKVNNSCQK

| SMILES | EC50 [1] | Activity (B16-F10 [2]) | Activity (B16-F10 [3]) | TIME (B16-F10 [4]) | Activity (B16-F10 [5]) | EC50 [6] | Activity (B16-F10 [7]) | EC50 [8] | Ratio EC50 (B16-F10 [9]) | Activity (B16-F10 [10]) | Activity (B16-F10 [11]) | sialylation recovery time (B16-F10 [12]) | Activity (B16-F10 [13]) | Activity (B16-F10 [15]) | EC50 [16] | Drug metabolism [17] | EC50 [18] | Activity (B16-F10 [19]) | EC50 [20] | Activity (B16-F10 [21]) | further results |
| --- | --- | --- | --- | --- | --- | --- | --- | --- | --- | --- | --- | --- | --- | --- | --- | --- | --- | --- | --- | --- | --- |
| CCOC(=O)N[C@H]1[C@H]([C@H](OC(C)=O)[C@@H](COC(C)=O)OC(C)=O)OC(OC(C)=O)(C(=O)OC)[C@H](F)[C@@H]1OC(C)=O (stereo partly specified) | 42 µM | Non-Toxic | Non-Toxic | 120 to 144 h | Non-Toxic | 2.02 µM | Non-Toxic | 8.91 µM | 15 | Non-Toxic | Non-Toxic | Active | Non-Toxic | Non-Toxic | 1.78 µM | Metabolite_Detected | 0.45 µM | Non-Toxic | 2.02 µM | Non-Toxic | inhibition (B16-F10 [14]): Active |
| C#CCCC(=O)N[C@H]1[C@H]([C@H](OC(C)=O)[C@@H](COC(C)=O)OC(C)=O)OC(OC(C)=O)(C(=O)OC)[C@H](F)[C@@H]1OC(C)=O (stereo partly specified) | > 102 µM | Non-Toxic | Non-Toxic | 48 to 72 h | Non-Toxic | 26.2 µM | Non-Toxic | > 102 µM | 1 | Non-Toxic | Non-Toxic | Active | Non-Toxic | Non-Toxic | 40.6 µM | Metabolite_Detected | 10.4 µM | Non-Toxic | 62.3 µM | Non-Toxic | – |
| COC(=O)C1(OC(C)=O)O[C@@H]([C@H](OC(C)=O)[C@@H](COC(C)=O)OC(C)=O)[C@H](NC(C)=O)[C@@H](OC(C)=O)[C@H]1F (stereo partly specified) | > 102 µM | Non-Toxic | Non-Toxic | 48 to 72 h | Non-Toxic | 45.2 µM | Non-Toxic | > 102 µM | – | Non-Toxic | Non-Toxic | Active | Non-Toxic | Non-Toxic | 26.8 µM | Metabolite_Detected | 8.5 µM | Non-Toxic | 53 µM | Non-Toxic | – |
| C#CCOC(=O)N[C@H]1[C@H]([C@H](OC(C)=O)[C@@H](COC(C)=O)OC(C)=O)OC(OC(C)=O)(C(=O)OC)[C@H](F)[C@@H]1OC(C)=O (stereo partly specified) | 51 µM | Non-Toxic | Non-Toxic | 120 to 144 h | Non-Toxic | 1.19 µM | Non-Toxic | 10.7 µM | 37 | Non-Toxic | Non-Toxic | Active | Non-Toxic | Non-Toxic | 0.72 µM | Metabolite_Detected | 0.42 µM | Non-Toxic | 1.65 µM | Non-Toxic | inhibition (B16-F10 [14]): Active |
